Assay results published in ChEMBL document CHEMBL1148788 (J Med Chem, 2007).
Several values for one entry are separate records, joined by “and”; a condition that tells them apart may be missing. Equal entries are not always repeated. Activity calls are given as the source filed them. The rule behind the calls is not given here.

Experiments:
[1] = molecular target: T1, Neuronal acetylcholine receptor subunit alpha-7 (Homo sapiens, UniProt P36544); test: Antagonist activity at human alpha-7 nAChR in tsA201 cells coexpressed with Ric3 by FMP assay; type: functional, cell-based
Target sequence in this assay (P36544 whole entry): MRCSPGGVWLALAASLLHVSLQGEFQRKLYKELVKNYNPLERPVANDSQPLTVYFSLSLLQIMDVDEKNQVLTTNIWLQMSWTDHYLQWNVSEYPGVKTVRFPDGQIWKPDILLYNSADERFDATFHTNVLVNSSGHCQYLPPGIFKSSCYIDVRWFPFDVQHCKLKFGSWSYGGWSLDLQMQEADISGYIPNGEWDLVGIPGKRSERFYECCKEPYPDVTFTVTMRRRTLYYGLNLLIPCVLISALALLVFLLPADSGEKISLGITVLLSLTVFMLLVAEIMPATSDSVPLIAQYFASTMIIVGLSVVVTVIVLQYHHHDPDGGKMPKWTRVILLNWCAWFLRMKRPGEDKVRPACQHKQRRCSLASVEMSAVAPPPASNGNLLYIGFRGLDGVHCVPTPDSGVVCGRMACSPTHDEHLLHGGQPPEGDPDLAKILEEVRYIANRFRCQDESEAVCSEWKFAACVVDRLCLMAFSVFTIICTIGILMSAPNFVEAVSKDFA

[2] = molecular target: T2, 5-hydroxytryptamine receptor 3A (Homo sapiens, UniProt P46098); test: Antagonist activity at human 5HT3A receptor expressed in HEK293 cells by FMP assay; type: functional, cell-based; settings: read-out: IC50
T2 sequence (P46098 whole entry): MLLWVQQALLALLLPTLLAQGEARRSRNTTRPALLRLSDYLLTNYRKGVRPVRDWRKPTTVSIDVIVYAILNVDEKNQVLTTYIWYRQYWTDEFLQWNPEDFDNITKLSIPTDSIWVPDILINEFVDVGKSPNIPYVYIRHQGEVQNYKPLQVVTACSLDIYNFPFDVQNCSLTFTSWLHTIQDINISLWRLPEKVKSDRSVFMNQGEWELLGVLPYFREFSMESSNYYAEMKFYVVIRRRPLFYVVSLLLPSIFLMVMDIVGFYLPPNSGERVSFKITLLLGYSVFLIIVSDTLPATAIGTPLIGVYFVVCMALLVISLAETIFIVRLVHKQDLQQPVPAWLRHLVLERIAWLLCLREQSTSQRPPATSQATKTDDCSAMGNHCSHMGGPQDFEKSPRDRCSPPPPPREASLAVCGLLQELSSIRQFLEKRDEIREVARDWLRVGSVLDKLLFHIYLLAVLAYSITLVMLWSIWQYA

[3] = cells; type: functional, cell-based; settings: Homo sapiens, HEK293
[4] = test system: tsA201; test: Displacement of [3H]methyllycaconitine from chimeric alpha-7nAChR Y188A mutant/5-HT3A receptor in tsA201 cells; type: cell-based; settings: Homo sapiens
How it was run: (§1)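 tsA-201 cells transiently transfected with 4 µg WT or mutant α7/5-HT3A chimera and assayed 2 days later. Membranes washed twice at 50000g in 50 mM Tris-HCl pH 7.2. Incubated with 0.5 nM [3H]MLA and compound for 2.5 h at room temperature with shaking; nonspecific binding with 5 mM (S)-nicotine. PEI-soaked GF/C filtration, scintillation counting. Ki derived; duplicate, 3–7 experiments.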

[5] = molecular target: T1, Neuronal acetylcholine receptor subunit alpha-7; test: Displacement of [3H]methyllycaconitine from alpha7 nAChR in tsA201 cells co-expressed with Ric3; type: cell-based
Target sequence in this assay (P36544 whole entry): as the sequence (P36544 whole entry) above

[6] = Antagonist activity at human alpha-7 nAChR Y188A mutant coexpressed with human Ric3 in tsA201 cells by FMP assay; type: functional, cell-based
[7] = test system: tsA201; test: Displacement of [3H]methyllycaconitine from chimeric alpha-7nAChR W149Y mutant/5HT3A receptor W149Y mutant in tsA201 cells; type: cell-based; settings: Homo sapiens; how it was run: as §1
[8] = Antagonist activity at human alpha-7 nAChR Y195A mutant coexpressed with human Ric3 in tsA201 cells by FMP assay; type: functional, cell-based
[9] = molecular target: Neuronal acetylcholine receptor; alpha4/beta2 (Rattus norvegicus, UniProt P09483+P12390); test: Displacement of [3H]epibatidine from rat recombinant alpha-4-beta-2 nAChR in HEK293 cell line; type: cell-based
Chain of Neuronal acetylcholine receptor; alpha4/beta2 (P09483 whole entry): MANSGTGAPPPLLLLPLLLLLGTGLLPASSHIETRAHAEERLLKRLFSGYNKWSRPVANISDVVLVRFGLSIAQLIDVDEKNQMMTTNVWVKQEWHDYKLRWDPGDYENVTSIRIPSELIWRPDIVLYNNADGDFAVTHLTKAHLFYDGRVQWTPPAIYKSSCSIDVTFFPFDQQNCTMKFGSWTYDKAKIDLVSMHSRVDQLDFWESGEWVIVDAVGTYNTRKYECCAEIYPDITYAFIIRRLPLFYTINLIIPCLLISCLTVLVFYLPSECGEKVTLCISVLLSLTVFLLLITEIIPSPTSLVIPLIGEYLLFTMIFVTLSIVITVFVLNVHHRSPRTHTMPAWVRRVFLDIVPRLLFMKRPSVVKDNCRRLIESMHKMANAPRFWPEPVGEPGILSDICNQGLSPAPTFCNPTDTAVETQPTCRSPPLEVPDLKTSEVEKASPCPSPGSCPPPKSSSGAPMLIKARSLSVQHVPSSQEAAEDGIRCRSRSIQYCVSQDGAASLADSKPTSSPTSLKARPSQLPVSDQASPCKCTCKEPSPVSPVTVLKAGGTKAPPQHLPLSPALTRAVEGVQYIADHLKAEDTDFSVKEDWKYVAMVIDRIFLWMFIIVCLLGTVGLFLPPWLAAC
Chain of Neuronal acetylcholine receptor; alpha4/beta2 (P12390 whole entry): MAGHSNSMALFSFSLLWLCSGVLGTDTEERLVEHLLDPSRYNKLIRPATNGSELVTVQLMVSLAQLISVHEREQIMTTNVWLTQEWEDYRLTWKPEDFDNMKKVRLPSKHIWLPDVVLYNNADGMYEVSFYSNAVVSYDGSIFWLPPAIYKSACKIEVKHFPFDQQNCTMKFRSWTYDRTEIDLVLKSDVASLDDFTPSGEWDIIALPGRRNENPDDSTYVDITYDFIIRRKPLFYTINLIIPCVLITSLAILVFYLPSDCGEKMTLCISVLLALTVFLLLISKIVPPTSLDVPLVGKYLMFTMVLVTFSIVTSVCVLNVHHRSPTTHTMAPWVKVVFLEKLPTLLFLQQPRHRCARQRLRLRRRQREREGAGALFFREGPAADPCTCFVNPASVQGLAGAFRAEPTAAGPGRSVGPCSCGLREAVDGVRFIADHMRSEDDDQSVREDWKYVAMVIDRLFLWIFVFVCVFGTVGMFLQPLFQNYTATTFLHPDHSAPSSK

[10] = Displacement of [3H]methyllycaconitine from chimeric alpha-7nAChR D197A mutant/5HT3A receptor in tsA201 cells; type: cell-based, Homo sapiens; how it was run: as §1
[11] = Displacement of [3H]methyllycaconitine from chimeric alpha7nAChR K145A mutant/5HT3A receptor in tsA201 cells; type: cell-based, Homo sapiens; how it was run: as §1
[12] = molecular target: T2, 5-hydroxytryptamine receptor 3A; test: Displacement of [3H]GR65630 from human 5HT3A receptor in HEK293 cells; type: cell-based
[13] = Displacement of [3H]methyllycaconitine from chimeric alpha7nAChR R79A mutant/5HT3A receptor R79A mutant in tsA201 cells; type: cell-based, Homo sapiens; how it was run: as §1
[14] = Displacement of [3H]methyllycaconitine from chimeric alpha-7nAChR Y168A mutant/5HT3A receptor in tsA201 cells; type: cell-based, Homo sapiens; how it was run: as §1
[15] = Displacement of [3H]methyllycaconitine from chimeric alpha-7nAChR S148A mutant /5HT3A receptor in tsA201 cells; type: cell-based, Homo sapiens; how it was run: as §1
[16] = Displacement of [3H]methyllycaconitine from chimeric alpha7nAChR Y195A mutant/5HT3A receptor in tsA201 cells; type: cell-based, Homo sapiens; how it was run: as §1
[17] = molecular target: Neuronal acetylcholine receptor; alpha4/beta4 (Rattus norvegicus, UniProt P09483+P12392); test: Displacement of [3H]epibatidine from recombinant rat alpha-4-beta-4 nAChr in HEK293 cell line; type: cell-based
Chain of Neuronal acetylcholine receptor; alpha4/beta4 (P09483 whole entry): as the sequence (P09483 whole entry) above
Chain of Neuronal acetylcholine receptor; alpha4/beta4 (P12392 whole entry): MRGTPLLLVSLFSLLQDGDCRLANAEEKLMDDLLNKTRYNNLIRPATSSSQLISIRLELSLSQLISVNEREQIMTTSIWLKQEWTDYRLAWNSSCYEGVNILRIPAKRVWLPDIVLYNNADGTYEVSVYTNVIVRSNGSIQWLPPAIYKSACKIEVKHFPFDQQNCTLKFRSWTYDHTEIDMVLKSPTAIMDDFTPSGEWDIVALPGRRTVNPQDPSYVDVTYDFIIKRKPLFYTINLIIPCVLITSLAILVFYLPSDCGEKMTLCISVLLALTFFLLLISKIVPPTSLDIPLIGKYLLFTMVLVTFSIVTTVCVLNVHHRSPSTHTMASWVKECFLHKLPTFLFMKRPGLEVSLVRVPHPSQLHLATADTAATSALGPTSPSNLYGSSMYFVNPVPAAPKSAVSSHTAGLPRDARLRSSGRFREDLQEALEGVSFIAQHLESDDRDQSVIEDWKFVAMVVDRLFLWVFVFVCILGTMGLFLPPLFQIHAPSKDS

[18] = Displacement of [3H]methyllycaconitine from chimeric alpha-7nAChR S150A mutant/5HT3A receptor in tsA201 cells; type: cell-based, Homo sapiens; how it was run: as §1
[19] = molecular target: T1, Neuronal acetylcholine receptor subunit alpha-7; test: Displacement of [3H]methyllycaconitine from human alpha-7 in tsA201 cells coexpressed with 5HT3A receptor; type: cell-based
Target sequence in this assay (P36544 whole entry): as the sequence (P36544 whole entry) above

[20] = molecular target: T1, Neuronal acetylcholine receptor subunit alpha-7
Target sequence in this assay (P36544 whole entry): as above

[21] = Antagonist activity at human alpha7 nAChR W149Y mutant co-expressed with human Ric3 in tsA201 cells by FMP assay; type: functional, cell-based
[22] = Displacement of [3H]methyllycaconitine from chimeric alpha-7nAChR N107A mutant/5HT3A receptor in tsA201 cells; type: cell-based, Homo sapiens; how it was run: as §1
[23] = test system: tsA201; test: Displacement of [3H]methyllycaconitine from chimeric alpha-7nAChR W149A mutant/5HT3A receptor in tsA201 cells; type: cell-based; settings: Homo sapiens; how it was run: as §1
[24] = Displacement of [3H]methyllycaconitine from chimeric alpha-7nAChR Y195F mutant/5HT3A receptor in tsA201 cells; type: cell-based, Homo sapiens; how it was run: as §1
[25] = Antagonist activity at human alpha7nAChR Y93A mutant co-expressed with human Ric3 in tsA201 cells by FMP assay; type: functional, cell-based
[26] = molecular target: T3, Neuronal acetylcholine receptor; alpha3/beta4 (Rattus norvegicus, UniProt P04757+P12392); test: Displacement of [3H]epibatidine from recombinant rat alpha-3-beta-4 nAChr in HEK293 cell line; type: cell-based
T3 sequence (P04757 whole entry): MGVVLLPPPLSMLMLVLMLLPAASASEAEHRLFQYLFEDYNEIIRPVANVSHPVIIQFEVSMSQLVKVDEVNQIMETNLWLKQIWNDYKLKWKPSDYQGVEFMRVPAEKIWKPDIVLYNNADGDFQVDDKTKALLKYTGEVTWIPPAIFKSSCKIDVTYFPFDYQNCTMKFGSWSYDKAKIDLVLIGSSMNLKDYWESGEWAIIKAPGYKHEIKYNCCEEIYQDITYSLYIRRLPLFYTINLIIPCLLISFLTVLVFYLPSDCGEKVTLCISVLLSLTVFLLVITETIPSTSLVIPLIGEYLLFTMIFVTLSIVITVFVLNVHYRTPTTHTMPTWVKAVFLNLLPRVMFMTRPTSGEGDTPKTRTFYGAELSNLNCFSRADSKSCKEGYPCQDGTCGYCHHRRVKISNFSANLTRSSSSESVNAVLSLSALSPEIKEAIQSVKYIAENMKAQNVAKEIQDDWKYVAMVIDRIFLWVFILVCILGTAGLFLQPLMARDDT
T3 sequence (P12392 whole entry): as the sequence (P12392 whole entry) above

[27] = molecular target: T3, Neuronal acetylcholine receptor; alpha3/beta4; test: Antagonist activity at rat alpha3beta4 nAChR expressed in HEK293 cells by FMP assay; type: functional, cell-based, Homo sapiens; settings: read-out: IC50
[28] = Displacement of [3H]methyllycaconitine from chimeric alpha-7nAChR W55A mutant /5HT3A receptor in tsA201 cells; type: cell-based, Homo sapiens; how it was run: as §1
[29] = molecular target: T1, Neuronal acetylcholine receptor subunit alpha-7; test: Displacement of [3H]methyllycaconitine from chimeric alpha7nAChR/5HT3A in tsA201 cells; type: cell-based
Target sequence in this assay (P36544 23-502 limits assumed): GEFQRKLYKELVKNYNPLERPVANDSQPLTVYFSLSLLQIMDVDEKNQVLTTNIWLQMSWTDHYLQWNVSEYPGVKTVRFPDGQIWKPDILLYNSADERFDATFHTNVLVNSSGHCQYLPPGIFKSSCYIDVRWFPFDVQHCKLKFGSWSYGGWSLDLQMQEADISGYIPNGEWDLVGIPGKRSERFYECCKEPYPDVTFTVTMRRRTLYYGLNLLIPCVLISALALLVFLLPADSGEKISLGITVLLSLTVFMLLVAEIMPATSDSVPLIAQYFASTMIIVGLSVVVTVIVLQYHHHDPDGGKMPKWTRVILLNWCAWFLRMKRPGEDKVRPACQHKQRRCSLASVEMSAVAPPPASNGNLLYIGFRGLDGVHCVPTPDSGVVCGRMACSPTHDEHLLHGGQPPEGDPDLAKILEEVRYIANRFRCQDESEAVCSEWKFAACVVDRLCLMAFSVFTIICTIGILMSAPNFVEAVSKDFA

[30] = Displacement of [3H]methyllycaconitine from chimeric alpha-7nAChR K145R mutant /5HT3A receptor in tsA201 cells; type: cell-based, Homo sapiens; how it was run: as §1
[31] = test system: tsA201; test: Displacement of [3H]methyllycaconitine from chimeric alpha-7nAChR Y93A mutant/5HT3A receptor in tsA201 cells; type: cell-based; settings: Homo sapiens; how it was run: as §1
[32] = test system: tsA201; test: Displacement of [3H]methyllycaconitine from chimeric alpha-7nAChR W55A/Y195A mutant /5HT3A receptor in tsA201 cells; type: cell-based; settings: Homo sapiens; how it was run: as §1
[33] = molecular target: T4, Glycine receptor subunit alpha-1 (Homo sapiens, UniProt P23415); test: Antagonist activity at human glycine alpha-1 receptor in HEK293 cells by FMP assay; type: functional, cell-based
T4 sequence (P23415 whole entry): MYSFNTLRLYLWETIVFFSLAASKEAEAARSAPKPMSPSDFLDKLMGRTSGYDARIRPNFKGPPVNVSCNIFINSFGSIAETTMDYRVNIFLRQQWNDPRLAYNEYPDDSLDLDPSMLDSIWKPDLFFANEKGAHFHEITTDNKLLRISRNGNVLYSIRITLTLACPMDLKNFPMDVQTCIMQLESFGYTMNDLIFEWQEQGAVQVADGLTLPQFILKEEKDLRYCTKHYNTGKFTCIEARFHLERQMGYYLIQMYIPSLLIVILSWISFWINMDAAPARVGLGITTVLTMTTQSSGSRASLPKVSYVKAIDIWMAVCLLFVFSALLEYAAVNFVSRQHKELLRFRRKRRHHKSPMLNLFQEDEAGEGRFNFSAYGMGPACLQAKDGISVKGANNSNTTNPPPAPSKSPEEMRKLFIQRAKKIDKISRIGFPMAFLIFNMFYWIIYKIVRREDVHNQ

[34] = Displacement of [3H]methyllycaconitine from chimeric alpha7nAChR W55Y mutant/5HT3A receptor in tsA201 cells; type: cell-based, Homo sapiens; how it was run: as §1

## C[N+]12CC[C@@H]3[C@@H]4/C(=C\N5c6ccccc6[C@@]67CC[N+]8(C)CC9=CCO[C@H]([C@@H]([C@H]56)[C@H]9C[C@@H]78)N4c4ccccc4)[C@@H](C[C@@H]31)/C(=C\CO)C2.[I-].[I-] (stereo partly drawn)
[1]; read-out: IC50
  IC50: 2.1 µM
[1]; read-out: pIC50 (converted)
  IC50: 2.09 µM
[2]
  IC50: 4.2 µM
[3]; read-out: IC50
  IC50: > 100 µM
[3]; read-out: pIC50 (converted)
  IC50: > 100 µM
[4]
  Activity: inactive
[5]; read-out: Ki
  Ki: 0.62 µM
[5]; read-out: pKi (converted)
  Ki: 0.631 µM
[6]; read-out: IC50
  IC50: 4.7 µM
[6]; read-out: pIC50 (converted)
  IC50: 4.68 µM
[7]
  Activity: inactive
[8]; read-out: IC50
  IC50: 7.1 µM
[8]; read-out: pIC50 (converted)
  IC50: 7.08 µM
[9]; hek293
  pKi: < 4
[9]; read-out: Ki
  Ki: > 100 µM
[10]
  Ki: 2.2 µM
  pKi: 5.66
[11]
  Ki: 0.89 µM
  pKi: 6.05
[12]
  Ki: 5.9 µM
[13]
  Ki: 1.4 µM
  pKi: 5.86
[14]
  Ki: 1.3 µM
  pKi: 5.89
[15]
  Ki: 1 µM
  pKi: 5.98
[16]
  Ki: 6.2 µM
  pKi: 5.21
[17]
  Ki: > 100 µM
[17]; hek293
  pKi: < 4
[18]
  Ki: 0.72 µM
  pKi: 6.14
[19]; read-out: Ki
  Ki: 0.98 µM
[19]; read-out: pKi (converted)
  Ki: 1 µM
[20]
  IC50: 1.4 µM and 1.38 µM
[21]; read-out: IC50
  IC50: 8.9 µM
[21]; read-out: pIC50 (converted)
  IC50: 8.91 µM
[22]
  Ki: 1.3 µM
  pKi: 5.87
[23]
  Activity: inactive
[24]
  Ki: 1.3 µM
  pKi: 5.9
[25]; read-out: IC50
  IC50: 6.6 µM
[25]; read-out: pIC50 (converted)
  IC50: 6.61 µM
[26]
  Ki: 30 µM
[27]
  IC50: 30 µM
[28]
  Ki: 3.1 µM
  pKi: 5.51
[29]
  Ki: 0.97 µM
  pKi: 6.01
[30]
  Ki: 0.74 µM
  pKi: 6.13
[31]
  Activity: inactive
[32]
  Activity: inactive
[33]
  IC50: > 100 µM
[33]; hek293
  pIC50: < 4
[34]
  Ki: 0.69 µM
  pKi: 6.16
